Experimental data as given in ChEMBL document CHEMBL1137333, “Synthesis, radiosynthesis, and biological evaluation of carbon-11 labeled 2beta-carbomethoxy-3beta-(3'-((Z)-2-haloethenyl)phenyl)nortropanes: candidate radioligands for in vivo imaging of the serotonin transporter with positron emission tomography” (J Med Chem, 2006).

Experiments:
[1] = tested on: Cynomolgus monkey; test: Uptake in anesthetized cynomolgus monkey medulla after 35.0 mins; assay type: ADME, organism-based, Medulla of organ; settings: in vivo
How it was run: (§1)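 Baseline microPET scan (P4 scanner) of anesthetized cynomolgus monkeys after injection of the carbon-11 labelled nortropane tracer. Two baseline studies were run per tracer. Radioactivity was followed over time in regional brain time-activity curves.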

[2] = tested on: Cynomolgus monkey; test: Uptake in anesthetized cynomolgus monkey cerebellum after 45.0 mins; assay type: ADME, organism-based; settings: in vivo, 0.75 h
How it was run: (§2)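 Baseline microPET (Concorde P4) regional brain time-activity curves in anesthetized cynomolgus monkey following injection of the [11C]-labelled tracer, with radioactivity followed over the scan.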

[3] = tested on: Cynomolgus monkey; test: Uptake in anesthetized cynomolgus monkey medulla after 75.0 mins; assay type: ADME, organism-based, Medulla of organ; settings: in vivo, 1.25 h; how it was run: as §1
[4] = tested on: Cynomolgus monkey; test: Uptake in anesthetized cynomolgus monkey frontal after 75.0 mins; assay type: ADME, organism-based, Frontal cortex; settings: in vivo, 1.25 h; how it was run: as §1
[5] = tested on: Cynomolgus monkey; test: Uptake in anesthetized cynomolgus monkey thalamus after 105.0 mins; assay type: ADME, organism-based; settings: in vivo, 1.75 h
How it was run: (§3)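 Baseline microPET (Concorde P4) scan in anesthetized cynomolgus monkeys after injection of the carbon-11 labeled tracer, with no chase drug. Regional brain time-activity curves were followed over the scan. Tracer radiochemical purity and specific activity were determined by analytical HPLC at the time of injection.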

[6] = tested on: Cynomolgus monkey; test: Uptake in anesthetized cynomolgus monkey cerebellum after 115.0 mins; assay type: ADME, organism-based; settings: in vivo; how it was run: as §2
[7] = tested on: Cynomolgus monkey; test: Uptake in anesthetized cynomolgus monkey cerebellum after 95.0 mins; assay type: ADME, organism-based; settings: in vivo; how it was run: as §2
[8] = tested on: Cynomolgus monkey; test: Uptake in anesthetized cynomolgus monkey cerebellum after 35.0 mins; assay type: ADME, organism-based, Macaca mulatta; settings: rhesus monkey, in vivo; how it was run: as §2
[9] = tested on: Cynomolgus monkey; test: Uptake in anesthetized cynomolgus monkey putamen after 45.0 mins; assay type: ADME, organism-based; settings: in vivo, 0.75 h; how it was run: as §3
[10] = tested on: Cynomolgus monkey; test: Ratio of uptake in thalamus to cerebellum of anesthetized cynomolgus monkey after 105 mins; assay type: ADME, organism-based; settings: in vivo, 1.75 h
How it was run: (§4)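 Baseline microPET (Concorde P4) in anesthetized cynomolgus monkey after injection of the [11C]-labelled tracer. Regional time-activity curves were taken, and each region's uptake was divided by cerebellum uptake (low-SERT reference) at 65, 85 and 105 min postinjection.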

[11] = tested on: Cynomolgus monkey; test: Uptake in anesthetized cynomolgus monkey medulla after 65.0 mins; assay type: ADME, organism-based, Medulla of organ; settings: in vivo; how it was run: as §1
[12] = tested on: Cynomolgus monkey; test: Uptake in anesthetized cynomolgus monkey frontal after 65.0 mins; assay type: ADME, organism-based, Frontal cortex; settings: in vivo; how it was run: as §1
[13] = tested on: Cynomolgus monkey; test: Uptake in anesthetized cynomolgus monkey medulla after 15.5 mins; assay type: ADME, organism-based, Medulla of organ; settings: in vivo; how it was run: as §1
[14] = tested on: Cynomolgus monkey; test: Uptake in anesthetized cynomolgus monkey medulla after 3.5 mins; assay type: ADME, organism-based, Medulla of organ; settings: in vivo; how it was run: as §1
[15] = tested on: Cynomolgus monkey; test: Uptake in anesthetized cynomolgus monkey putamen after 85.0 mins; assay type: ADME, organism-based; settings: in vivo; how it was run: as §3
[16] = tested on: Cynomolgus monkey; test: Uptake in anesthetized cynomolgus monkey caudate after 2.5 mins; assay type: ADME, organism-based, Caudate nucleus; settings: in vivo; how it was run: as §2
[17] = tested on: Cynomolgus monkey; test: Uptake in anesthetized cynomolgus monkey medulla after 4.5 mins; assay type: ADME, organism-based, Medulla of organ; settings: in vivo, 0.075 h; how it was run: as §1
[18] = tested on: Cynomolgus monkey; test: Uptake in anesthetized cynomolgus monkey caudate after 0.5 mins; assay type: ADME, organism-based, Caudate nucleus; settings: in vivo; how it was run: as §2
[19] = tested on: Cynomolgus monkey; test: Uptake in anesthetized cynomolgus monkey putamen after 9.5 mins; assay type: ADME, organism-based; settings: in vivo; how it was run: as §3
[20] = tested on: Cynomolgus monkey; test: Uptake in anesthetized cynomolgus monkey putamen after 12.5 mins; assay type: ADME, organism-based; settings: in vivo; how it was run: as §3
[21] = tested on: Cynomolgus monkey; test: Uptake in anesthetized cynomolgus monkey midbrain after 15.5 mins; assay type: ADME, organism-based; settings: in vivo; how it was run: as §1
[22] = tested on: Cynomolgus monkey; test: Uptake in anesthetized cynomolgus monkey thalamus after 65.0 mins; assay type: ADME, organism-based; settings: in vivo; how it was run: as §3
[23] = tested on: Cynomolgus monkey; test: Uptake in anesthetized cynomolgus monkey occipital after 15.5 mins; assay type: ADME, organism-based, Macaca mulatta, Occipital cortex; settings: rhesus monkey, in vivo; how it was run: as §1
[24] = tested on: Cynomolgus monkey; test: Ratio of uptake in pons to cerebellum of anesthetized cynomolgus monkey after 85 mins; assay type: ADME, organism-based; settings: in vivo; how it was run: as §4
[25] = tested on: Cynomolgus monkey; test: Ratio of uptake in frontal to cerebellum of anesthetized cynomolgus monkey after 105 mins; assay type: ADME, organism-based; settings: in vivo, 1.75 h; how it was run: as §4
[26] = tested on: Cynomolgus monkey; test: Uptake in anesthetized cynomolgus monkey caudate after 35.0 mins; assay type: ADME, organism-based, Caudate nucleus; settings: in vivo; how it was run: as §2
[27] = tested on: Cynomolgus monkey; test: Uptake in anesthetized cynomolgus monkey putamen after 1.5 mins; assay type: ADME, organism-based; settings: in vivo, 0.025 h; how it was run: as §3
[28] = tested on: Cynomolgus monkey; test: Ratio of uptake in putamen to cerebellum of anesthetized cynomolgus monkey after 85 mins; assay type: ADME, organism-based; settings: in vivo; how it was run: as §4
[29] = tested on: Cynomolgus monkey; test: Uptake in anesthetized cynomolgus monkey occipital after 0.5 mins; assay type: ADME, organism-based, Occipital cortex; settings: in vivo; how it was run: as §1
[30] = tested on: Cynomolgus monkey; test: Uptake in anesthetized cynomolgus monkey frontal after 45.0 mins; assay type: ADME, organism-based, Frontal cortex; settings: in vivo, 0.75 h; how it was run: as §1
[31] = tested on: Cynomolgus monkey; test: Uptake in anesthetized cynomolgus monkey thalamus after 9.5 mins; assay type: ADME, organism-based; settings: in vivo; how it was run: as §3
[32] = tested on: Cynomolgus monkey; test: Uptake in anesthetized cynomolgus monkey frontal after 0.5 mins; assay type: ADME, organism-based, Frontal cortex; settings: in vivo; how it was run: as §2
[33] = tested on: Cynomolgus monkey; test: Uptake in anesthetized cynomolgus monkey putamen after 115.0 mins; assay type: ADME, organism-based; settings: in vivo; how it was run: as §3
[34] = tested on: Cynomolgus monkey; test: Uptake in anesthetized cynomolgus monkey pons after 15.5 mins; assay type: ADME, organism-based; settings: in vivo; how it was run: as §3

[11CH3]OC(=O)[C@@H]1C2CCC(C[C@@H]1c1cccc(/C=C/Br)c1)N2 (some centres undefined)
Drug uptake [1]: 7.19 | Drug uptake [2]: 5.58 | Drug uptake [3]: 7.18 | Drug uptake [4]: 3.78 | Drug uptake [5]: 6.47 | Drug uptake [6]: 3.76 | Drug uptake [7]: 4.09 | Drug uptake [8]: 5.92 | Drug uptake [9]: 7.28 | Ratio [10]: 1.6 | Drug uptake [11]: 7.11 | Drug uptake [12]: 3.8 | Drug uptake [13]: 6.52 | Drug uptake [14]: 2.5 | Drug uptake [15]: 7.16 | Drug uptake [16]: 0.73 | Drug uptake [17]: 3.57 | Drug uptake [18]: 0.01 | Drug uptake [19]: 5.41 | Drug uptake [20]: 5.62 | Drug uptake [21]: 6.32 | Drug uptake [22]: 6.39 | Drug uptake [23]: 4.55 | Ratio [24]: 1.6 | Ratio [25]: 1.2 | Drug uptake [26]: 6.21 | Drug uptake [27]: 0.3 | Ratio [28]: 1.6 | Drug uptake [29]: 0.01 | Drug uptake [30]: 3.76 | Drug uptake [31]: 4.3 | Drug uptake [32]: 0.01 | Drug uptake [33]: 7.1 | Drug uptake [34]: 5.76
